Screening data deposited in PubChem BioAssay by Sanford-Burnham Center for Chemical Genomics.
An excerpt weighted towards active compounds, which were near 1.5% of everything screened.
EBI2 block = blocks human EBI2 receptor beta-arrestin signaling | inhibition, % at 5 µM | AID 651636 | P32249 | EBI2 beta-arrestin recruitment, luminescence, 7a,25-OHC stimulated | actives 0.81% (n = 360,000); in the data active = inhibition above about 38%;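 note: enzyme fragment complementation signal reports receptor beta-arrestin coupling in cells; 0% = agonist plus DMSO wells and 100% = wells without agonist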
APJ antag = antagonists of human APJ apelin receptor | inhibition, % at 20 µM | actives 0.32% (n = 330,000) | AID 2521 | CHO-K1 APJ beta-arrestin complementation, luminescence | P35414;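 active = inhibition above about 40% at 20 µM, limit read from the data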;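 note: cells challenged with 10 nM apelin-13 agonist together with compound; plate controls were apelin-13 plus DMSO wells for no effect and DMSO wells lacking apelin-13 for full effect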
CCR6 antagonist = blocks CCL20-driven beta-arrestin recruitment at human CCR6; inhibition, % at 20 µM; actives 0.49% (n = 340,000); CHO-K1 CCR6 PathHunter beta-arrestin, luminescence, CCL20-stimulated;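 active = compounds whose inhibition of the agonist-driven luminescence signal at 20 µM reaches about 50%, limit read from the data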;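 note: cells stimulated with CCL20 at 14 nM final; plate controls were DMSO with CCL20 for no effect and DMSO without agonist for full effect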
Target sequence (P51684 whole entry, looked up): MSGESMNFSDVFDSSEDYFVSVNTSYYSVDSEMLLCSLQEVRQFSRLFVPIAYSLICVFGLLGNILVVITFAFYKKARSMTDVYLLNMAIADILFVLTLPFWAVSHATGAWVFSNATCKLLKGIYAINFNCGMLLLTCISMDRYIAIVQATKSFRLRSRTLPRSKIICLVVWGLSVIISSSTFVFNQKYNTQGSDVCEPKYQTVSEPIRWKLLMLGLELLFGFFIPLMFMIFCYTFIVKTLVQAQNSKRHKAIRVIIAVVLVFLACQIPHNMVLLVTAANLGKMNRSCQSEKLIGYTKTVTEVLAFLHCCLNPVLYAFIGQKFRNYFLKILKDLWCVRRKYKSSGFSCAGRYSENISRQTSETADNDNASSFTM
APJ agonist = agonists of human APJ apelin receptor; AID 2520; activation, % at 20 µM; P35414; actives 0.11% (n = 330,000); CHO-K1 APJ PathHunter beta-arrestin, luminescence; 0% DMSO wells, 100% apelin;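 active = activation more than six SD over the plate average, tested at 20 µM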;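 note: 0% = DMSO alone and 100% = apelin-13 at 10 nM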
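Test system: CHO-K1 APJ beta-arrestin complementation cell line | Compound: Single test compound dose, 20 µM final, 1% DMSO | Incubation: Compound 90 min 25 °C, reagent 1 h | Measured by: beta-gal luminescence | Read-out basis: APJ–arrestin association signal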
CXCR6 inh = blocks human CXCR6 beta-arrestin recruitment; inhibition, % at 20 µM; AID 602244; CHO-K1 PathHunter CXCR6 beta-arrestin, luminescence; actives 0.36% (n = 360,000); O00574; in the data active = inhibition above about 34%, passing the limit was not always enough;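 note: antagonist mode with CXCL16 agonist at 10 nM final; 0% = 10 nM CXCL16 with DMSO and 100% = unstimulated wells without agonist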
EBI2 antag conf = EBI2 (human) antagonism, single concentration confirmation; actives 29% (n = 2,400); inhibition, % at 5 µM; EBI2 beta-arrestin luminescence, 7a,25-OHC antagonism; shares compounds with EBI2 block;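 active = inhibition of at least 50%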
EBI2 agonist = EBI2 agonism counter-screen; activation, % at 5 µM; EBI2-expressing cells, agonist mode, luminescence, 60 min; 0% vehicle, 100% 7α,25-dihydroxycholesterol control; shares compounds with EBI2 block; AID 652000; 2,400 tested, under 10 active;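 active = activation of at least 50%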
bGal counter = beta-galactosidase inhibition counter-screen. AID 652176. actives 1% (n = 2,400). shares compounds with EBI2 block. inhibition, % at 5 µM. purified beta-galactosidase, luminescent Galacton Star, 15 min;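 active = replicate-average signal at least 3 plate SD below neutral wells, shown as high inhibition, flagging enzyme-inhibiting false positives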;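 note: 0% = DMSO wells with enzyme and 100% = wells lacking enzyme; higher means stronger loss of beta-gal luminescence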
* marks the source's active call; other numbers are inactive results; x = no result shown.

SMILES	EBI2 block	APJ antag	CCR6 antagonist	APJ agonist	CXCR6 inh	EBI2 antag conf	EBI2 agonist	bGal counter
Nc1c(C(=O)NCCN2CCOCC2)c2nc3ccccc3nc2n1Cc1ccccc1	74.1*	11.9	0.3	-3.6	-1.9	34.1	1.0	6.1
CCOC(=O)[C@]12Cc3c(cc(OC)c(OC)c3OC)[C@H]1N(C1CCCCC1)C(=O)c1ccccc12	71.4*	x	x	x	11.1	-0.8	6.0	-10.6
CC1CN1P(=O)(Oc1ccccc1)N1CC1C (configuration not stated)	-6.0	x	-4.1	x	4.2	x	x	x
CCOC(=O)[C@]12Cc3ccc(C)cc3[C@H]1N(C1CCCCC1)C(=O)c1cc(OC)ccc12	52.1*	x	x	x	28.5	9.7	2.8	-10.7
COC(=O)C1=C(c2c(C)noc2C)C[C@@H]2CC[C@H]1N2C(=O)N1CCC(O)(c2ccc(Cl)cc2)CC1	41.9*	6.7	4.9	-1.6	3.5	26.1	-1.3	-18.3
CCOC(=O)[C@]12Cc3cc(C)ccc3[C@H]1N(CCC(=O)OC)C(=O)c1ccccc12	-4.3	x	x	x	6.9	x	x	x
CN1CCN(C(=O)COc2ccc3ccccc3c2)CC1	52.9*	27.9	12.8	0.6	-0.2	30.7	-0.6	-7.1
O=C(COc1ccccc1)N1CCN(CCN2C(=O)c3cccc4cccc(c34)C2=O)CC1	49.9*	-16.6	8.2	1.6	0.6	16.4	0.8	4.0
COC(=O)C1=C(c2c(C)noc2C)C[C@@H]2CC[C@H]1N2C(=O)N1CCOCC1	-6.9	9.4	1.9	-3.8	-6.7	x	x	x
CCOC(=O)[C@]12Cc3cc(C)ccc3[C@H]1N(C1CCCCC1)C(=O)c1ccccc12	60.1*	x	x	x	16.1	6.6	2.2	-11.5
